Active and inactive are the calls of the source. The calls are words filed in the database; no cut-off is given here.
test system: Toledo; assay: Antiproliferative activity against human Toledo cells after 48 hrs by CCK8 assay; format: functional, cell-based

Row | Structure (SMILES) | IC50
1 | O=C(CCl)Nc1ccc(-n2nc(OCCc3cn(-c4ccccc4)nn3)nc2-c2ccc(Cl)c(Cl)c2)cc1 | 0.38 µM
2 | COCCOc1nc(-c2ccc(Cl)cc2)n(-c2ccc(NC(=O)CCl)cc2)n1 | 1.72 µM
3 | COCCOc1nc(-c2ccc(Cl)c(Cl)c2)n(-c2ccc(NC(=O)CCl)cc2)n1 | 0.8 µM
4 | O=C(CCl)Nc1ccc(-n2nc(OCCN3CCOCC3)nc2-c2ccc(Cl)c(Cl)c2)cc1 | 0.47 µM

molecular target: T1, Mucosa-associated lymphoid tissue lymphoma translocation protein 1 (Homo sapiens) (UniProt Q9UDY8); assay: Inhibition of MALT1 in PMA/ionomycin-stimulated human Jurkat T cells assessed as reduction in RelB cleavage at 2 uM pretreated for 4 hrs followed by 1 hr incubation with protease inhibitor MG132 and subsequent PMA/ionomycin-stimulation measured after 1 hr by Western blot analysis; format: cell-based
T1 sequence (whole entry): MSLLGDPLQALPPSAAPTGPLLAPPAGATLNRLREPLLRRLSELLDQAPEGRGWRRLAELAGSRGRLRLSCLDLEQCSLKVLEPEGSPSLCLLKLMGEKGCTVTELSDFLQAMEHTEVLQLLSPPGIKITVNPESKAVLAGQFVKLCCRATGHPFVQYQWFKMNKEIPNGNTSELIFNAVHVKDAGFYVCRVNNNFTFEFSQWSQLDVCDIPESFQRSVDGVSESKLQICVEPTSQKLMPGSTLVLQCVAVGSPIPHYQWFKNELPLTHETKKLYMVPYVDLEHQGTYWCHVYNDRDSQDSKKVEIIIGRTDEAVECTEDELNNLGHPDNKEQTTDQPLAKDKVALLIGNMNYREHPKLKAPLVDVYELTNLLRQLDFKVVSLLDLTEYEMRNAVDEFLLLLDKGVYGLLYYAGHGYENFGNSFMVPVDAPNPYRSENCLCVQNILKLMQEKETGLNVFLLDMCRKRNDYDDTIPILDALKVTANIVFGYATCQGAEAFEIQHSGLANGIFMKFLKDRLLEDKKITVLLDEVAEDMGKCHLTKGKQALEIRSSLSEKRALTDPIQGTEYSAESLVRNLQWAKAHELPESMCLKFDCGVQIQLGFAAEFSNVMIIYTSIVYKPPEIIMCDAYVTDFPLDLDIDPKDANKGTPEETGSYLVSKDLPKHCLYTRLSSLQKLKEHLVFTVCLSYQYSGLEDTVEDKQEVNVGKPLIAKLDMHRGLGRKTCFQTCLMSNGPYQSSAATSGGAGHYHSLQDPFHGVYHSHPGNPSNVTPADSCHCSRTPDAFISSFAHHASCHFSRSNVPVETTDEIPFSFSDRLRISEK
Summary of the method: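 Jurkat T cells in RPMI 1640 with 10% FBS, seeded at 9×10^5 cells/well, treated with compound or DMSO for 4 h, then 1 h with MG132 (10 μM), then stimulated with PMA. RelB cleavage as the read-out of MALT1 activity, detected by Western blot.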

Row | Structure (SMILES) | inhibition
5 | O=C(CCl)Nc1ccc(-n2nc(OCC(O)CO)nc2-c2ccc(Cl)c(Cl)c2)cc1 (stereo not given) | Active
6 | O=C(CCl)Nc1ccc(-n2nc(OCCc3cn(-c4ccccc4)nn3)nc2-c2ccc(Cl)c(Cl)c2)cc1 | Active
7 | COCC(C)Oc1nc(-c2ccc(Cl)c(Cl)c2)n(-c2ccc(NC(=O)CCl)cc2)n1 (stereo not given) | Active
8 | O=C(CCl)Nc1ccc(-n2nc(OCCCO)nc2-c2ccc(Cl)c(Cl)c2)cc1 | Active
9 | COCCOCCOc1nc(-c2ccc(Cl)c(Cl)c2)n(-c2ccc(NC(=O)CCl)cc2)n1 | Active
10 | COCCOc1nc(-c2ccc(NC(=O)CCl)cc2)n(-c2ccc(Cl)c(Cl)c2)n1 | Active
